According to ChEMBL document CHEMBL1138470, “Discovery and characterization of the N-phenyl-N'-naphthylurea class of p38 kinase inhibitors” (Bioorg Med Chem Lett, 2009):
Activity calls are given as the source filed them. The rule behind the calls is not given here.

What was measured:
[1] = target: T1, Mitogen-activated protein kinase 14 (Homo sapiens, UniProt Q16539); assay: Binding affinity to p38alpha assessed as inhibition of ATF2 phosphorylation preincubated for 4 hrs
[2] = target: T1, Mitogen-activated protein kinase 14
[3] = tested on: THP-1; assay: Inhibition of LPS-induced TNFalpha production in human THP1 cells; format: functional, cell-based
In short: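 LPS-stimulated TNFα release from THP-1 cells; IC50 values are means of 2–4 experiments, SD for n > 2 typically ±50% of the value.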

[4] = tested on: Blood; assay: Inhibition of LPS-induced TNFalpha production in human whole blood; format: functional, tissue-based
In short: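 LPS-stimulated TNFα production in whole blood from human donors; IC50 reported as geometric mean of 4–12 donor experiments, SD typically ±50% of the value.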

[5] = tested on: Mus musculus; assay: Inhibition of LPS-induced endotoxemia in mouse assessed as inhibition of TNFalpha production at 3 mg/kg, po; format: functional
In short: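 Mouse LPS-induced endotoxemia model; compound given orally at 3 mg/kg, and TNFα production is measured and expressed as percent inhibition.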
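For Tm in this document: thermal denaturation measurement of the p38alpha–inhibitor complex, reporting its melting point as a readout of binding.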

T1 sequence (Q16539 whole entry): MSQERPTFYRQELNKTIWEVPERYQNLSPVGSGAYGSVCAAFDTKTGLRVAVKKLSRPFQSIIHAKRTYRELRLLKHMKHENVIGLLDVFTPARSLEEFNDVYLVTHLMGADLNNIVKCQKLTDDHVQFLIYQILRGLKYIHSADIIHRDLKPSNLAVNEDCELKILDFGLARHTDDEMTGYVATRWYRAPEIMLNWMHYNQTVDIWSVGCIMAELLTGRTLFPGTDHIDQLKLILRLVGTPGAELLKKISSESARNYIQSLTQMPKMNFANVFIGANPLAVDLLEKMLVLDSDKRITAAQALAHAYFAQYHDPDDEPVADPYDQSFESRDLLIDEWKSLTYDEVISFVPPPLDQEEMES

SMILES: COc1ccc(C(C)(C)C)cc1NC(=O)c1cc2ccccc2s1
- IC50 [1]: > 10000 nM
- Tm [2]: 46.9 °C

SMILES: Cc1ccc(C(C)(C)C)cc1NC(=O)Nc1ccc(-c2ccc(CN3CCOCC3)nc2)c2ccccc12
- IC50 [3]: 9.4 nM
- IC50 [4]: 180 nM
- Tm [2]: 54.6 °C

SMILES: Cc1ccc(-n2nc(C(C)(C)C)cc2NC(=O)Nc2ccc(OCCN3CCOCC3)c3ccccc23)cc1 [DORAMAPIMOD]
- Activity [5]: inactive
- IC50 [3]: 18 nM
- IC50 [4]: 780 nM

SMILES: Cc1ccc(C(C)(C)C)cc1NC(=O)Nc1ccc(OCCN2CCOCC2)c2ccccc12
- IC50 [3]: 380 nM
- IC50 [4]: > 10000 nM
- Tm [2]: 52.7 °C

SMILES: COc1c(NC(=O)Nc2ccc(-c3ccc(CN4CCOCC4)nc3)c3ccccc23)cc(C(C)(C)C)cc1C(=O)N(C)C
- IC50 [3]: 12 nM
- IC50 [4]: 97 nM
- Tm [2]: 56.2 °C

SMILES: COc1c(NC(=O)Nc2ccc(-c3ccc(CN4CCOCC4)nc3)c3ccccc23)cc(C(C)(C)C)cc1C(N)=O
- IC50 [3]: 9.4 nM
- IC50 [4]: 74 nM
- Tm [2]: 65.5 °C

SMILES: Cc1ccc(C(C)C)cc1NC(=O)Nc1ccc(-c2ccc(CN3CCOCC3)nc2)c2ccccc12
- IC50 [3]: 76 nM
- Tm [2]: 52.3 °C

SMILES: COc1c(NC(=O)c2cc3ccccc3o2)cc(C(C)(C)C)cc1NS(C)(=O)=O
- IC50 [1]: 4100 nM
- Tm [2]: 48.8 °C

SMILES: CCC(=O)Nc1cc(C(C)(C)C)cc(NC(=O)Nc2ccc(-c3ccc(CN4CCOCC4)nc3)c3ccccc23)c1OC
- IC50 [3]: 5.1 nM
- IC50 [4]: 71 nM
- Tm [2]: 58.7 °C

SMILES: Cc1ncc(-c2ccc(C(C)(C)C)cc2NC(=O)Nc2ccc(-c3ccc(CN4CCOCC4)nc3)c3ccccc23)cn1
- IC50 [3]: 29 nM
- IC50 [4]: 350 nM
- Tm [2]: 56.6 °C

SMILES: Cn1nc(C(C)(C)C)cc1NC(=O)Nc1ccc(OCCN2CCOCC2)c2ccccc12
- IC50 [3]: 140 nM
- IC50 [4]: 10000 nM
- Tm [2]: 54.5 °C

SMILES: COc1c(NC(=O)c2cc3ccccc3s2)cc(C(C)(C)C)cc1NS(C)(=O)=O
- IC50 [1]: 2700 nM
- Tm [2]: 51.4 °C

SMILES: COC(=O)Nc1cc(C(C)(C)C)cc(NC(=O)Nc2ccc(-c3ccc(CN4CCOCC4)nc3)c3ccccc23)c1OC
- IC50 [3]: 8.5 nM
- IC50 [4]: 110 nM
- Tm [2]: 58.1 °C
